Activity calls are given as the source filed them. The rule behind the calls is not given here.

The species entered for one test is Rattus norvegicus. Put plainly: Dose required for 50% inhibition of rat passive cutaneous anaphylaxis model. Format: functional.
Conditions: not given
An outline of the steps: (§1)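 Antiserum dilutions were injected intradermally on the back. 48 h later rats got an i.v. challenge of 1 mg ovalbumin with 0.25% Evans blue in 1 mL saline, with compound dissolved in it, using slight-excess NaHCO3 if needed.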
With `COc1cc2nc3ccc(C(=O)O)cn3c(=O)c2cc1OC`, the ED50 turned out to be 0.05 mg/kg.

Compound `O=C(O)c1ccc2nc3ccccc3c(=O)n2c1` came in with an ED50 of 0.5 mg/kg.

Compound `COc1ccc2c(=O)n3cc(-c4nn[nH]n4)ccc3nc2c1` displayed an ED50 of 0.5 mg/kg.

Turning to `COc1ccc2nc3ccc(-c4nn[nH]n4)cn3c(=O)c2c1`, the ED50 was found to be 0.03 mg/kg.

On to `COc1ccc2nc3ccc(C(=O)O)cn3c(=O)c2c1`, for which it took a dose of 0.05 mg/kg to reach the 50% effect level (ED50).

As for `Cc1ccc2nc3ccc(C(=O)O)cn3c(=O)c2c1`, the ED50 is 0.05 mg/kg.

For the compound `O=C(O)c1ccc2nc3cc4ccccc4cc3c(=O)n2c1`, it took a dose of 0.1 mg/kg to reach the 50% effect level (ED50).

As for `O=C(O)c1ccc2nc3ccc(O)cc3c(=O)n2c1`, it took a dose of 0.05 mg/kg to reach the 50% effect level (ED50).

The test system of another test is Rattus norvegicus. Put plainly: Percent inhibition of rat passive cutaneous anaphylaxis model after intravenous administration of the 0.5 mg/kg. Format: functional.
Conditions: not given
An outline of the steps: as §1
`Cc1ccc2nc3ccc(-c4nn[nH]n4)cn3c(=O)c2c1` had an inhibition in vivo at 0.5 mg/kg of 100%.

Consider `COc1cc2nc3ccc(-c4nn[nH]n4)cn3c(=O)c2cc1OC`, for which the inhibition in vivo at 0.5 mg/kg is 100%.

On to `O=c1c2cc3ccccc3cc2nc2ccc(-c3nn[nH]n3)cn12`, for which the inhibition in vivo at 0.5 mg/kg was found to be 100%.

Compound `O=C(O)c1ccn2c(=O)c3ccccc3nc2c1` gave an inhibition in vivo at 0.5 mg/kg of 26%.

As for `O=c1c2ccccc2nc2ccc(-c3nn[nH]n3)cn12`, the inhibition in vivo at 0.5 mg/kg was 68%.

Another test concerns Rattus norvegicus. In words: Percent inhibition of rat passive cutaneous anaphylaxis model after intravenous administration of the 0.5 mg/kg; IA is Inactive. Type of test: functional, organism-based. Particulars: at 0.5 mg/kg. Details: dose 0.5 mg/kg. An outline of the steps:
as §1
As to `O=C(O)C1=CN2CC3=C(CCCC3)N=C2C=C1`, the inhibition result was “inactive”.

As for `O=C(O)c1cccn2c(=O)c3ccccc3nc12`, the inhibition result is “inactive”.

Consider `O=C(O)c1ccc2nccc(=O)n2c1`, for which the inhibition entry was “inactive”.

In the case of `O=C(O)c1cccn2c(=O)c3cc4ccccc4cc3nc12`, the inhibition entry is “inactive”.
